Read-outs that look alike come from different tables or passages of the source.
Legend:
[1] = Cytotoxic evaluation on HepG2 cell line; assay type: cell-based; conditions: human, HepG2 cells (hepatocarcinoma cell line)
Procedure, shortened: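 HepG2 cells were seeded at 1 × 10^5 cells/mL in Alpha MEM with 10% FBS, 2 mM L-glutamine and antibiotics, and pre-incubated for 24 h at 37°C, 5% CO2. Compounds were added at various concentrations for 72 h, and wells were checked for precipitate. MTT (0.5 mg/mL) was added for 2 h, formazan was dissolved in DMSO, and A570 was read. Doxorubicin was the positive control. CC50 came from non-linear regression, mean of three independent experiments.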

[2] = tested on: L. infantum axenic amastigotes; assay: Antileishmanial activity on L. infantum axenic amastigotes; assay type: cell-based; conditions: Leishmania infantum, 48 h, read-out: IC50 L. infantum axenic amastigotes
Procedure, shortened: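 They were moved to RPMI at pH 5.4 for 24 h at 24°C, then 24 h at 37°C, to give axenic amastigotes. Compounds in DMSO (final <0.5% v/v) were tested in duplicate for 48 h at 37°C. Read-out was Steady Glow luminescence. IC50 came from non-linear regression, mean of three independent experiments.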

[3] = tested on: T. brucei brucei trypomastigotes; assay: Antitrypanosomal activity on T. brucei brucei trypomastigotes; assay type: cell-based, Trypanosoma brucei brucei; conditions: for Antitrypanosomal selectivity Index: CC50 HepG2 / IC50 T. brucei brucei; for times more potent than the meta-substituted analogue: T. brucei brucei IC50, para versus meta (15 vs 16, 21 vs 22)
[4] = tested on: T. brucei brucei trypomastigotes NTR over-expressing strain; assay: Bioactivation study, strain overexpressing the nitroreductase; assay type: cell-based, Trypanosoma brucei; conditions: for IC50: Trypanosoma brucei, 72 h, read-out: IC50 T. brucei brucei trypomastigotes NTR over-expressing strain; for Fold change: wild type IC50 / NTR over-expressing IC50
Procedure, shortened: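 Bloodstream T. brucei S427 'single marker' was grown at 37°C in HMI9-T with 2.5 µg/mL G418. The NTR1-overexpressing line also received 2.5 µg/mL phleomycin, with NTR induced by 1 µg/mL tetracycline 48 h before assay. Triplicate cultures were seeded at 1 × 10^5 cells/mL with inhibitor and counted after 72 h. EC50 came from a two-parameter fit (slope factor m) to background-corrected density as % of uninhibited control. Fold change is wild-type IC50 / overexpressor IC50.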

[5] = tested on: T. brucei brucei trypomastigotes wild type strain; assay: Bioactivation study, wild type strain; assay type: cell-based; conditions: Trypanosoma brucei, 72 h, read-out: IC50 T. brucei brucei trypomastigotes wild type strain
[6] = Chemical stability of the product; assay type: physicochemical; conditions: in words; cyclises to 25 on recrystallisation from acetonitrile
[7] = Cyclic voltammetry, reduction potentials; assay type: physicochemical; conditions: DMSO/TBAPF6, SCE/GC, 1 electron reversible reduction, V versus NHE
HepG2 cell line = conditions: read-out: CC50 HepG2; cited from earlier work
[8] = tested on: T. brucei brucei trypomastigotes; conditions: cited from earlier work
[9] = tested on: T. brucei brucei trypomastigotes wild type strain; conditions: read-out: IC50 T. brucei brucei trypomastigotes wild type strain; cited from earlier work
[10] = tested on: L. infantum axenic amastigotes; conditions: read-out: IC50 L. infantum axenic amastigotes; cited from earlier work
[11] = tested on: T. brucei brucei trypomastigotes NTR over-expressing strain; conditions: wild type IC50 / NTR over-expressing IC50; cited from earlier work
[12] = cited from earlier work
[13] = Aqueous solubility as observed in the biological assays; assay type: physicochemical; conditions: in words

SMILES | CC50 at 72 h [1] [µM] | IC50 [2] [µM] | Antitrypanosomal selectivity Index [3] | further results
COc1ccc(-c2cc3cccc([N+](=O)[O-])c3[nH]c2=O)cc1 [Compound 2, 3-(4-methoxyphenyl)-8-nitroquinolin-2(1H)-one] | > 6 | > 6 | – | –
O=c1[nH]c2c([N+](=O)[O-])cccc2cc1-c1cccc(CO)c1 [Compound 13, 3-(3-hydroxymethylphenyl)-8-nitroquinolin-2(1H)-one] | > 25 | 29.3 ± 4.2 | >17 | –
O=c1[nH]c2c([N+](=O)[O-])cccc2cc1-c1ccc(F)cc1 [Compound 6, 3-(4-fluorophenyl)-8-nitroquinolin-2(1H)-one] | > 6 | > 6 | – | –
CC1CS(=O)(=O)CCN1/N=C/c1ccc([N+](=O)[O-])o1 (centres unmarked) [Nifurtimox, reference compound] | – | – | – | IC50 [4]: 0.6 ± 0.05 µM; Fold change [4]: 3.1; IC50 [5]: 1.9 ± 0.05 µM
COc1cccc2c1C(=O)c1c(O)c3c(c(O)c1C2=O)C[C@@](O)(C(=O)CO)C[C@@H]3O[C@H]1C[C@H](N)[C@H](O)[C@H](C)O1 [Doxorubicin, reference compound] | 0.2 ± 0.02 | – | – | –
O=c1[nH]c2c([N+](=O)[O-])cccc2cc1-c1ccccc1CO [Compound 14, 3-(2-hydroxymethylphenyl)-8-nitroquinolin-2(1H)-one] | > 100 | 22 ± 2 | >14 | –
O=C(O)c1ccccc1-c1cc2cccc([N+](=O)[O-])c2[nH]c1=O [Compound 23, 3-(2-carboxyphenyl)-8-nitroquinolin-2(1H)-one] | > 100 | > 100 | – | –
O=c1[nH]c2c([N+](=O)[O-])cccc2cc1C#Cc1ccccc1 [Compound 24, 8-nitro-3-phenylethynylquinolin-2(1H)-one] | – | – | – | stability [6]: too unstable
O=c1[nH]c2c([N+](=O)[O-])cccc2cc1-c1ccsc1 [Compound 8, 8-nitro-3-(thiophen-3-yl)quinolin-2(1H)-one] | > 6 | > 6 | – | –
O=c1[nH]c2c([N+](=O)[O-])cccc2cc1-c1ccccc1 [Compound 1, 8-nitro-3-phenylquinolin-2(1H)-one] | > 12 | > 12 | >2 | E° (reduction potential) [7]: -0.59 V
Cc1ccc(C(=O)Nc2ccc(S(=O)(=O)O)c3cc(S(=O)(=O)O)cc(S(=O)(=O)O)c23)cc1NC(=O)c1cccc(NC(=O)Nc2cccc(C(=O)Nc3cc(C(=O)Nc4ccc(S(=O)(=O)O)c5cc(S(=O)(=O)O)cc(S(=O)(=O)O)c45)ccc3C)c2)c1 [Suramin, reference compound] | > 100 | – | >3333 | –
NCCCC(N)(C(=O)O)C(F)F (centres unmarked) [Eflornithine, reference compound] | > 100 | – | >6 | –
CCCCCCCCCCCCCCCCOP(=O)([O-])OCC[N+](C)(C)C [Miltefosine, reference compound] | 84.5 ± 8.8 | 0.8 ± 0.2 | – | –
O=C(O)c1cccc(-c2cc3cccc([N+](=O)[O-])c3[nH]c2=O)c1 [Compound 22, 3-(3-carboxyphenyl)-8-nitroquinolin-2(1H)-one] | > 100 | > 100 | >13 | –
COc1nc2c([N+](=O)[O-])cccc2cc1-c1ccc(C(=O)O)cc1 [Compound 26, 3-(4-carboxyphenyl)-2-methoxy-8-nitroquinoline] | – | 12.8 | – | –
COC(=O)c1ccc(-c2cc3cccc([N+](=O)[O-])c3[nH]c2=O)cc1 [Compound 18, 3-(4-methoxycarbonylphenyl)-8-nitroquinolin-2(1H)-one] | > 12.5 | > 12.5 | – | –

SMILES | CC50 at 72 h [1] [µM] | IC50 [2] [µM] | Antitrypanosomal selectivity Index [3] | further results
O=c1[nH]c2c([N+](=O)[O-])cccc2cc1-c1ccc(C(F)(F)F)cc1 [Compound 7, 8-nitro-3-(4-trifluoromethylphenyl)quinolin-2(1H)-one] | > 6 | > 6 | – | E° (reduction potential) [7]: -0.53 V
O=Cc1ccc(-c2cc3cccc([N+](=O)[O-])c3[nH]c2=O)cc1 [Compound 15, 3-(4-formylphenyl)-8-nitroquinolin-2(1H)-one] | 30 ± 3.7 | 35 ± 1.7 | 60 | times more potent than the meta-substituted analogue [3]: 11
O=c1[nH]c2c([N+](=O)[O-])cccc2cc1-c1ccc(CO)cc1 [Compound 12, 3-(4-hydroxymethylphenyl)-8-nitroquinolin-2(1H)-one] | > 25 | > 25 | >13 | –
O=c1[nH]c2c([N+](=O)[O-])cccc2cc1-c1cccnc1 [Compound 10, 8-nitro-3-(pyridine-3-yl)quinolin-2(1H)-one] | > 25 | > 50 | >9 | –
O=Cc1ccccc1-c1cc2cccc([N+](=O)[O-])c2[nH]c1=O [Compound 17, 3-(2-formylphenyl)-8-nitroquinolin-2(1H)-one] | > 50 | 9.8 ± 1.2 | >7 | –
C[C@@H]1[C@H](O)[C@@H](C)/C=C/C=C/C=C/C=C/C=C/C=C/C=C/[C@H](O[C@@H]2O[C@H](C)[C@@H](O)[C@H](N)[C@@H]2O)C[C@@H]2O[C@](O)(C[C@@H](O)C[C@@H](O)[C@H](O)CC[C@@H](O)C[C@@H](O)CC(=O)O[C@H]1C)C[C@H](O)[C@H]2C(=O)O [Amphotericin B, reference compound] | 7 ± 0.25 | 0.06 ± 0.001 | – | –
O=c1[nH]c2c([N+](=O)[O-])cccc2cc1Br [Initial Hit, 3-bromo-8-nitroquinolin-2(1H)-one] | – | – | – | CC50 (HepG2 cell line): 92 ± 13 µM; Antitrypanosomal selectivity Index ([8]; CC50 HepG2 / IC50 T. brucei brucei): 48; IC50 ([8]; read-out: IC50 T. brucei brucei trypomastigotes): 1.9 ± 0.44 µM; IC50 [9]: 17.7 ± 1 µM; IC50 [10]: 7.1 ± 1.5 µM; Fold change [11]: 4.5; genotoxicity in the comet assay [12]: not genotoxic
O=C(O)c1ccc(-c2cc3cccc([N+](=O)[O-])c3[nH]c2=O)cc1 [Compound 21, 3-(4-carboxyphenyl)-8-nitroquinolin-2(1H)-one] | 120 ± 7 | > 100 | 80 | times more potent than the meta-substituted analogue [3]: 5; IC50 [4]: 4.2 ± 0.2 µM; Fold change [4]: 1.3; E° (reduction potential) [7]: -0.56 V; IC50 [5]: 5.4 ± 0.12 µM
O=c1[nH]c2c([N+](=O)[O-])cccc2cc1-c1ccc(Cl)cc1 [Compound 5, 3-(4-chlorophenyl)-8-nitroquinolin-2(1H)-one] | > 3 | > 3 | – | –
CSc1ccc(OCc2ncc([N+](=O)[O-])n2C)cc1 [Fexinidazole, reference compound] | > 100 | 3.3 ± 0.7 | >250 | –
O=c1[nH]c2c([N+](=O)[O-])cccc2cc1-c1ccc(O)cc1 [Compound 3, 3-(4-hydroxyphenyl)-8-nitroquinolin-2(1H)-one] | > 3 | > 3 | – | –
O=[N+]([O-])c1cccc2cc3cc(-c4ccccc4)oc3nc12 [Compound 25, 8-nitro-2-phenyl-furo[2,3-b]quinoline] | – | – | – | aqueous solubility [13]: very poor aqueous solubility
O=c1[nH]c2c([N+](=O)[O-])cccc2cc1-c1ccco1 [Compound 9, 3-(2-furanyl)-8-nitroquinolin-2(1H)-one] | > 3 | > 3 | – | –
Nc1ccc(-c2cc3cccc([N+](=O)[O-])c3[nH]c2=O)cc1 [Compound 4, 3-(4-aminophenyl)-8-nitroquinolin-2(1H)-one] | > 3 | > 3 | – | –
O=Cc1cccc(-c2cc3cccc([N+](=O)[O-])c3[nH]c2=O)c1 [Compound 16, 3-(3-formylphenyl)-8-nitroquinolin-2(1H)-one] | > 100 | 10.2 ± 0.6 | >18 | –

Reference: PMC7089779 (ChemMedChem, 2018)
